Results on 1 compound are retold here after ChEMBL document CHEMBL4038313, “Expanding the Antiviral Spectrum of 3-Fluoro-2-(phosphonomethoxy)propyl Acyclic Nucleoside Phosphonates: Diamyl Aspartate Amidate Prodrugs” (J Med Chem, 2017).

Data set [1] concerns Human alphaherpesvirus 3. Description: Antiviral activity against thymidine kinase expressing Varicella-Zoster virus Oka strain assessed as inhibition of plaque formation. Type of data set: functional. The settings on record: Human alphaherpesvirus 3, strain Oka vaccine. The procedure, abridged:
(§1)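 HEL fibroblast monolayers inoculated with 100 CCID50 HCMV (AD-169, Davis) or 20 PFU VZV (TK+ Oka, TK− 07-1). Adsorbed 1–2 h, inoculum removed, then incubated with compound dilutions. HCMV cytopathicity or VZV plaques scored once untreated infected controls reached completion. EC50 is 50% reduction. SI is CC50/EC50, and the potency ratio is the ratio of EC50s.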

Data set [2] in a line: Cytotoxicity against human PHA-stimulated PBMC assessed as cell viability by tetrazolium dye assay. Format: cell-based.
The test system of data set [3] is Human alphaherpesvirus 3. In words: Potency index, ratio of (S)-9-[3-Fluoro-2-(phosphonomethoxy)propyl]adenine EC50 to compound EC50 for thymidine kinase deficient Varicella-Zoster virus 07-1. Type of data set: functional. The gist of the method:
as §1

Data set [4] can be described thus: Half life in human plasma at 1 uM by HPLC-MS/MS method. Format: ADME, cell-free. The gist of the method:
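Human plasma preincubated 10 min with pH 7.4 phosphate buffer at 37 °C. Compound added at final 1 μM and sampled at 0, 0.5, 1, 1.5 and 2 h into acetonitrile. Centrifuged and analysed by HPLC-MS/MS. t1/2 is the mean of two experiments.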

Data set [5] concerns Human immunodeficiency virus 1. Description: Antiviral activity against CCR5 tropic HIV1 BaL infected in human PHA-stimulated PBMC assessed as inhibition of viral replication by measuring reduction in p24 antigen production preincubated with cells for 30 mins followed by viral infection measured on day 10 post infection in presence of IL-2 by ELISA. Type of data set: functional. Conditions: Human immunodeficiency virus 1, BaL. The procedure, abridged:
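PBMCs stimulated with 2 μg/mL PHA for 3 days at 37 °C, then 5 × 10^5 cells/ml preincubated 30 min at 37 °C with serial compound dilutions plus 2 ng/mL IL-2. Infected with 1500 pg/well HIV-1 BaL or 500 pg/well other isolates. IL-2 re-added on days 3 and 6. Supernatant p24 Ag measured by ELISA at day 10. EC50 is 50% inhibition of replication.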

Data set [6] can be described thus: Cytotoxicity against human TZM-bl cells assessed as cell viability by tetrazolium dye assay. Format: cell-based.
A short description of data set [7]: Half life in human liver microsomes at 0.1 uM in presence of NADPH by HPLC-MS/MS method. Type of data set: ADME, microsome. The gist of the method:
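Pooled human liver microsomes preincubated 10 min at 37 °C with an NADPH-regenerating system (1 mM NADP, 5 mM G6P, G6PDH) in pH 7.4 phosphate with 3 mM MgCl2 and 1 mM EDTA. Compound added at final 0.1 μM and sampled at 0–60 min into acetonitrile/methanol. Analysed by HPLC-MS/MS, mean of two experiments.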
For orientation: Microsomes from liver hold many membrane-bound enzymes, among them those of drug oxidation.

Data set [8] is described as follows: Selectivity index, ratio of CC50 for HepG2.2.15 cells to EC50 for HBV ayw1 infected in human HepG2(2.2.15) cells assessed as reduction in viral replication by measuring intracellular viral DNA copy. The procedure, abridged: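 Run as the HepG2.2.15 6-day assay (triplicate compound, medium with compound renewed at day 3). At the end, total intracellular DNA was isolated from the cells and HBV DNA copy number measured by TaqMan qPCR. EC50/EC90 derived; SI is CC50/EC50.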

The nature of data set [9]: Cytotoxic activity against HEL cells assessed as reduction in cell proliferation after 3 days by coulter counting method. Conditions: human. Format: cell-based. The gist of the method: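 HEL cells seeded at 5 × 10^3/well, grown 24 h, then given compound for 3 days at 37 °C. Cell number counted by Coulter counter. CC50 is 50% reduction of proliferation relative to untreated controls, read from graphic plots.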

A short description of data set [10]: Selectivity index, ratio of CC50 for human PHA-stimulated PBMCs to IC50 for CCR5 tropic HIV1 BaL infected in human PHA-stimulated PBMC.
The nature of data set [11]: Selectivity index, ratio of CC50 for human TZM-bl cells to EC50 for CXCR4-tropic HIV-1 NL4-3 infected in human TZM-bl cells. Type of data set: toxicity, cell-based. Conditions: read-out: Ratio CC50/EC50.
A short description of data set [12]: Selectivity index, ratio of CC50 for human TZM-bl cells to EC50 for CCR5 tropic HIV1 BaL infected in human TZM-bl cells. Format: toxicity, cell-based. The settings on record: read-out: Ratio CC50/EC50.
The subject of data set [13] is Human immunodeficiency virus 1. In words: Antiviral activity against CXCR4-tropic HIV-1 NL4-3 infected in human TZM-bl cells assessed as inhibition of virus-induced cytopathic effect preincubated with cells for 30 mins followed by viral infection measured after 48 hrs in presence of p-24 HIV-1 Ag by luciferase reporter gene assay. The settings on record: Human immunodeficiency virus 1, NL4-3, TZM-bl. Type of data set: functional, cell-based. The gist of the method: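 TZM-bl cells, 1 × 10^4 per well in DMEM with 10% FBS and 10 mM […], incubated 30 min at 37 °C with compound. Then HIV-1 NL4.3 (X4) or BaL (R5) added at 100 pg p24 Ag per well. After 48 h, cells lysed with luciferase substrate. Tat-induced luminescence read after 10 min dark incubation as a measure of replication.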
In general terms: Cytopathic effects are the visible damage that an infection or toxin causes in cultured cells.

Data set [14] can be described thus: Stability of the compound in pH 1 buffer at 2 mg after 5 hrs by 31P NMR spectroscopy. Format: physicochemical. Conditions: pH 1, 5 h. The procedure, abridged: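 2.0 mg compound in 0.2 mL acetone-d6 plus 0.3 mL pH 1 buffer (equal parts 0.2 M HCl and 0.2 M KCl). In situ 31P NMR (202 MHz) at 37 °C, spectra every 30 min over 14 h.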
Data set [15] relates to Human alphaherpesvirus 3. Description: Potency index, ratio of (S)-9-[3-Fluoro-2-(phosphonomethoxy)propyl]adenine EC50 to compound EC50 for thymidine kinase expressing Varicella-Zoster virus Oka. Type of data set: functional, strain Oka vaccine. The procedure, abridged: as §1
Data set [16] in a line: Cytotoxicity against human MT4 cells assessed as reduction in cell viability after 6 days by XTT tetrazolium dye-based assay. The gist of the method:
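MT-4 cells, 1 × 10^4 per well, given compound dilutions and wild-type NL4-3 or K65R NL4-3. Virus titred to give 85–95% cell killing at day 6. Incubated 6 days at 37 °C, 5% CO2. Viability read by XTT at 450/650 nm. EC50 from CPE reduction and toxicity from uninfected drug wells, by four-parameter fit. Fold change is K65R EC50 over wild-type EC50.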
A general note: Tetrazolium dyes change colour on reduction, which living cells bring about.

Data set [17] can be described thus: Stability of the compound in phosphate buffer of pH 8 at 1 mg after 1 hr by 31P NMR spectroscopy. Type of data set: physicochemical. Conditions: pH 8, 1 h. The procedure, abridged:
(§2)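 1 mg compound in 0.2 mL acetone-d6 plus 0.3 mL pH 8 buffer (0.1 M Na2HPO4 adjusted with 0.1 M HCl). In situ 31P NMR (202 MHz) at 37 °C, spectra every 30 min over 14 h.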

A short description of data set [18]: Stability of the compound in phosphate buffer of pH 8 at 1 mg after 14 hrs by 31P NMR spectroscopy. Type of data set: physicochemical. Conditions: read-out: Stability. The gist of the method: as §2
The test system of data set [19] is Human immunodeficiency virus 1. Description: Potency index, ratio of (S)-9-[3-Fluoro-2-(phosphonomethoxy)propyl]adenine EC50 to compound EC50 for CXCR4-tropic HIV-1 NL4-3 infected in human TZM-bl cells. Format: functional.
Data set [20] has as its system Human immunodeficiency virus 1. In words: Potency index, ratio of (S)-9-[3-Fluoro-2-(phosphonomethoxy)propyl]adenine EC50 to compound EC50 for CCR5 tropic HIV1 BaL infected in human TZM-bl cells. Type of data set: functional.

As to `CCCCCOC(=O)C[C@H](NP(=O)(CO[C@H](CF)Cn1cnc2c(N)ncnc21)Oc1ccccc1)C(=O)OCCCCC` (stereo not given in full), the EC50 (commonly the concentration that produces a half-maximal response) worked out at 50 nM in the data set with Human alphaherpesvirus 3 [1] and 10 nM in data set [13]. Besides, the half-maximal cytotoxic concentration (CC50) (in general, the concentration that lowers cell viability or growth by half) in [2] was 2480 nM; in data set [6] it was 33200 nM. For the same compound, the “Ratio EC50” value in the data set on Human alphaherpesvirus 3 [3] is 2000; in the data set with Human alphaherpesvirus 3 [15], 2000; in data set [19], 600; in [20] it was 1500. Besides, the half-life – broadly, the time needed for the level to fall by half in the phase considered – at 1 µM in data set [4] came out at 89 min. Moreover, the IC50 (in general, the concentration that gives 50% inhibition) in data set [5] was determined as 22 nM. Moreover, the half-life at 0.1 µM in data set [7] was found to be 2 min. In addition, the “Ratio CC50/EC50” value in data set [8] was 1017. Moreover, the half-maximal cytotoxic concentration (CC50) at 72 h in data set [9] worked out at 1960 nM. Further, the “Ratio CC50/IC50” value in data set [10] is listed as more than 113. The selectivity ratio came to 3320 in [11] and 7910 in data set [12]. Also, the Stability result in [14] and in [17] was “Stable” in each case. Besides, the CC50 at 144 h in data set [16] was more than 1000 nM. The remaining at 14 h in [18] stood at 58%.
